Calls of active or inactive are those of the source. The rule behind the calls is not given here.
Experiments:
[1] = molecular target: Proto-oncogene tyrosine-protein kinase Src (Homo sapiens, UniProt P12931); assay: Inhibition of recombinant SRC assessed as 33Pi incorporation after 60 mins by scintillation counting
Outline: (§1)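 Tyrosine kinases assayed on poly(Glu,Tyr) in 70 mM HEPES-NaOH pH 7.5, 3 mM MgCl2, 3 mM MnCl2, orthovanadate, 1.2 mM DTT, PEG, 1 µM [γ-33P]-ATP; 30 °C for 60 min, then 2% H3PO4 stop, saline wash, 33Pi scintillation. IC50 derived from residual activity at 10 concentrations in singlicate.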

[2] = molecular target: Serine/threonine-protein kinase N1 (Homo sapiens, UniProt Q16512); assay: Inhibition of recombinant PRK1 assessed as 33Pi incorporation after 60 mins by scintillation counting
Outline: (§2)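 Kinase reaction uses RBER-CHKtide as substrate in HEPES-NaOH pH 7.5 (70 mM) with 3 mM each MgCl2 and MnCl2, orthovanadate, 1.2 mM DTT, PEG and 1 µM [γ-33P]-ATP. Run at 30 °C for 60 min, quenched in 2% H3PO4, saline-washed, scintillation-counted. Residual activity at 10 concentrations (singlicate) gives IC50.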

[3] = molecular target: Dual specificity mitogen-activated protein kinase kinase 1 (Homo sapiens, UniProt Q02750); assay: Inhibition of wild type MEK1 assessed as 33Pi incorporation after 60 mins by scintillation counting
Dual specificity mitogen-activated protein kinase kinase 1, sequence (Q02750 whole entry): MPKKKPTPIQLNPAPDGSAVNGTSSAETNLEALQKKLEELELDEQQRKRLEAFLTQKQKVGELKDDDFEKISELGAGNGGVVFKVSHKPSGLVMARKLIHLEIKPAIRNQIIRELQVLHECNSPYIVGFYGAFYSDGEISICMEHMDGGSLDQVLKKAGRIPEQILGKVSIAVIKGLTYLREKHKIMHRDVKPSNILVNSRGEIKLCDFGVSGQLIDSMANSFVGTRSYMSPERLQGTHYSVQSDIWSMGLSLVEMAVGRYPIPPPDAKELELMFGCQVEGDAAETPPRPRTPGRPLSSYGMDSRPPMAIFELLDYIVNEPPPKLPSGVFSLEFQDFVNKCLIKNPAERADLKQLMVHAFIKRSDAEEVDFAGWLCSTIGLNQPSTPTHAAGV
Outline: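 ERK2-KR is the substrate for wild-type MEK1 in 70 mM HEPES-NaOH pH 7.5 containing 3 mM MgCl2, 3 mM MnCl2, orthovanadate, 1.2 mM DTT, PEG and 1 µM [γ-33P]-ATP. Reaction runs 60 min at 30 °C and is stopped with 2% H3PO4; incorporated 33Pi is counted after washing. IC50 comes from 10 concentrations tested once each.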

[4] = tested on: K562; assay: Antiproliferative activity against human K562 cells up to 365 uM after 24 hrs by MTT assay; type: functional, cell-based
[5] = molecular target: Tyrosine-protein kinase receptor UFO (Homo sapiens, UniProt P30530); assay: (§3) Inhibition of recombinant AXL assessed as 33Pi incorporation after 60 mins by scintillation counting; outline: as §1
[6] = molecular target: ALK tyrosine kinase receptor (Homo sapiens, UniProt Q9UM73); assay: Inhibition of recombinant ALK assessed as 33Pi incorporation after 60 mins by scintillation counting; outline: as §1
[7] = molecular target: RAC-alpha serine/threonine-protein kinase (Homo sapiens, UniProt P31749); assay: Inhibition of recombinant AKT1 assessed as 33Pi incorporation after 60 mins by scintillation counting
RAC-alpha serine/threonine-protein kinase, sequence (P31749 whole entry): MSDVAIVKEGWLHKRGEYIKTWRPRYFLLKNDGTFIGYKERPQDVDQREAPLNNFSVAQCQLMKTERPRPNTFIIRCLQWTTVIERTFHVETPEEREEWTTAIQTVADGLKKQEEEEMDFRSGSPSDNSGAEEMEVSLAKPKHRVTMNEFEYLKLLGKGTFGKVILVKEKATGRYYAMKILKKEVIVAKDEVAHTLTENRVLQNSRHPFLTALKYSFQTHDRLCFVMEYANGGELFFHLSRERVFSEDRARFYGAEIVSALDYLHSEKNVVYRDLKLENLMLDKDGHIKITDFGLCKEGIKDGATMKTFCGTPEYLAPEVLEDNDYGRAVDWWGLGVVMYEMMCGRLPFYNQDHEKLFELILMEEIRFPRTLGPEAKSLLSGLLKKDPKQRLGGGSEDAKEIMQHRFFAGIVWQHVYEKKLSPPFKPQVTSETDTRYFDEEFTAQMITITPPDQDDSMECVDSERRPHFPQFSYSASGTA
Outline: (§4)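 Recombinant kinase with GSK3(14-27) substrate in 70 mM HEPES-NaOH pH 7.5, 3 mM MgCl2, 3 mM MnCl2, Na-orthovanadate, 1.2 mM DTT, PEG, 1 µM [γ-33P]-ATP. Incubated 30 °C, 60 min, stopped with 2% H3PO4, washed with 0.9% NaCl, 33Pi counted. IC50 from residual activity over 10 concentrations in singlicate.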

[8] = molecular target: Hepatocyte growth factor receptor (Homo sapiens, UniProt P08581); assay: Inhibition of wild type MET assessed as 33Pi incorporation after 60 mins by scintillation counting
Hepatocyte growth factor receptor, sequence (P08581 whole entry): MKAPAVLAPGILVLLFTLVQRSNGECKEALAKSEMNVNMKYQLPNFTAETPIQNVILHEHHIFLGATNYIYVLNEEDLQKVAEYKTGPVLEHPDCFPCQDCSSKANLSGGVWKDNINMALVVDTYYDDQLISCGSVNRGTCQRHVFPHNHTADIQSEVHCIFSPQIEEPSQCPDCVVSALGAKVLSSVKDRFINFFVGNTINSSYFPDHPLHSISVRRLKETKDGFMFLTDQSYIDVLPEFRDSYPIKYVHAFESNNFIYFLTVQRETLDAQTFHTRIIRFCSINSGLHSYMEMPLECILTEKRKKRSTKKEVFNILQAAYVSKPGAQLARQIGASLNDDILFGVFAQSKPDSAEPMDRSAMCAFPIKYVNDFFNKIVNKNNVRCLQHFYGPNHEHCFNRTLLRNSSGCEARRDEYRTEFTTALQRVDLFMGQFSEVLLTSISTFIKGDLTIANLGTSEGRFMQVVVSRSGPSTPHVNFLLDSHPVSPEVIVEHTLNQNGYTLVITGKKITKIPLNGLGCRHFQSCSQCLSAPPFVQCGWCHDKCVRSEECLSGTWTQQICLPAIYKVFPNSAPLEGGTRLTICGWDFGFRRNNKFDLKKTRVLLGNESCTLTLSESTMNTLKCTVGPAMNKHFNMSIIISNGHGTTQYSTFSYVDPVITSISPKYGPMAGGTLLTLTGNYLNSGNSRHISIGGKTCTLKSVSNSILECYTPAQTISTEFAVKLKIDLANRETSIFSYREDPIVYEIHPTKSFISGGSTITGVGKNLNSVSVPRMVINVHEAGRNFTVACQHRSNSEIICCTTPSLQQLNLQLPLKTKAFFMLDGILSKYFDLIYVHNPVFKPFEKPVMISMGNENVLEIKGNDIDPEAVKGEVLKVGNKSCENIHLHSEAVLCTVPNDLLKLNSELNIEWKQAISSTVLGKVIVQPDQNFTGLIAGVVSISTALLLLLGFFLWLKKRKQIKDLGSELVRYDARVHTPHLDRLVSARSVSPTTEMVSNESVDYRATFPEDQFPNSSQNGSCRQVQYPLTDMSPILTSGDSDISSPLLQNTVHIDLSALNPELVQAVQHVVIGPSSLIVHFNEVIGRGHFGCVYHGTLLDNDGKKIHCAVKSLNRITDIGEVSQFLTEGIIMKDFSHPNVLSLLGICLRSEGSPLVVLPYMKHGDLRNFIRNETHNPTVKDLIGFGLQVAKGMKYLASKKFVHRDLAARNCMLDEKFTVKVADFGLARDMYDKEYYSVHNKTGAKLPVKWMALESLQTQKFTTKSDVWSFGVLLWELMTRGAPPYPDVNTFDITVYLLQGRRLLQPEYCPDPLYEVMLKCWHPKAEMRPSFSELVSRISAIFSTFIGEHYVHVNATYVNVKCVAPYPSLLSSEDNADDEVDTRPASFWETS
Outline: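 Wild-type MET phosphorylates poly(Ala,Glu,Lys,Tyr) in HEPES-NaOH pH 7.5 (70 mM) with 3 mM MgCl2, 3 mM MnCl2, orthovanadate, 1.2 mM DTT, PEG, 1 µM [γ-33P]-ATP, at 30 °C for 60 min. Stop with 2% H3PO4, wash, scintillation count. IC50 from residual activity at 10 singlicate concentrations.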

[9] = molecular target: Vascular endothelial growth factor receptor 2 (Homo sapiens, UniProt P35968); assay: Inhibition of recombinant VEGF-R2 assessed as 33Pi incorporation after 60 mins by scintillation counting; outline: as §1
[10] = tested on: HUVEC; assay: Inhibition of VEGF-A induced HUVEC cell sprouting after 24 hrs by angiogenesis assay; type: functional, cell-based; settings: Homo sapiens
Outline: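 HUVEC spheroids (500 cells, formed overnight in hanging drops) embedded in collagen gel. Compound plus VEGF-A (25 ng/mL final) added after 30 min; 37 °C for 24 h, then paraformaldehyde fixation. Mean cumulative sprout length of 10 random spheroids per point; seven concentrations, 10 µM to 10 nM, in singlicate for IC50.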

[11] = molecular target: NUAK family SNF1-like kinase 1 (Homo sapiens, UniProt O60285); assay: (§5) Inhibition of recombinant ARK5 assessed as 33Pi incorporation after 60 mins by scintillation counting; outline: as §2
[12] = molecular target: Focal adhesion kinase 1 (Homo sapiens, UniProt Q05397); assay: Inhibition of recombinant FAK assessed as 33Pi incorporation after 60 mins by scintillation counting; outline: as §1
[13] = molecular target: Serine/threonine-protein kinase PLK1 (Homo sapiens, UniProt P53350); assay: Inhibition of recombinant PLK1 assessed as 33Pi incorporation after 60 mins by scintillation counting; outline: as §2
Serine/threonine-protein kinase PLK1, sequence (P53350 whole entry): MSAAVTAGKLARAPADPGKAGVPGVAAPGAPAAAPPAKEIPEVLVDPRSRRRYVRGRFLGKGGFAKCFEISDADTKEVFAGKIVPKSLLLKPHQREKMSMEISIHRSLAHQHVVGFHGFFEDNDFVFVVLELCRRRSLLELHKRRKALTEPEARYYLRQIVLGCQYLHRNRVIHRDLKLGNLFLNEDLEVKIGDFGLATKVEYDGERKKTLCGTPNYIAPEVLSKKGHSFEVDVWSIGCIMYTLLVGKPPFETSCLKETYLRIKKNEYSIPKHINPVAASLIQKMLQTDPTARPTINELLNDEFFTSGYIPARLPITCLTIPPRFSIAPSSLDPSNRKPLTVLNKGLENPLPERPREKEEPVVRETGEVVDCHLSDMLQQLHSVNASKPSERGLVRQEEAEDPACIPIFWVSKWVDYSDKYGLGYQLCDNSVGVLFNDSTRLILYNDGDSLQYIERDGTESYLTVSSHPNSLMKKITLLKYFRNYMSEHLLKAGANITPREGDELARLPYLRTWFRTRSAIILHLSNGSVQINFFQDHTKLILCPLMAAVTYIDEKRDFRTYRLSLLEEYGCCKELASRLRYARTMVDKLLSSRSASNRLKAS

[14] = molecular target: Insulin-like growth factor 1 receptor (Homo sapiens, UniProt P08069); assay: Inhibition of recombinant IGF1-R assessed as 33Pi incorporation after 60 mins by scintillation counting; outline: as §1
Insulin-like growth factor 1 receptor, sequence (P08069 31-736 limits assumed): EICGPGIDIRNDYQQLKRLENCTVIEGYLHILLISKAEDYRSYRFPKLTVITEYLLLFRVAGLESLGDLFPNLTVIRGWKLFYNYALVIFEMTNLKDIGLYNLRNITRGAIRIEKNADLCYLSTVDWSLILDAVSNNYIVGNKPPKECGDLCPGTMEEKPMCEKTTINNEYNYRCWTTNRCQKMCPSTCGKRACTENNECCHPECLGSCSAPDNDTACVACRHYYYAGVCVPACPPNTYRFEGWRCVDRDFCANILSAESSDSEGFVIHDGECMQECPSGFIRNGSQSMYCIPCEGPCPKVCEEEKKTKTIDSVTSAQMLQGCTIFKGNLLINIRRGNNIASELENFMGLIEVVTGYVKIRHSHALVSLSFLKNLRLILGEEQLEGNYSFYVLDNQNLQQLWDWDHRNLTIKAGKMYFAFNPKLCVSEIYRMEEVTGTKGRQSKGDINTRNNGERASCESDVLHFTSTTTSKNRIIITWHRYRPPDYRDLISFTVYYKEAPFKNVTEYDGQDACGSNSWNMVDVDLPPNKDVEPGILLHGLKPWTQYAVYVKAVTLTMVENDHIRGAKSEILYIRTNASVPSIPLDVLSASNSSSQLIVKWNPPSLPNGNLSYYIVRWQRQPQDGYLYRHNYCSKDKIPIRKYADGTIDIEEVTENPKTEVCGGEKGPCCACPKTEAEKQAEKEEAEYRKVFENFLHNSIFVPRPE
Insulin-like growth factor 1 receptor, sequence (P08069 741-1367 limits assumed): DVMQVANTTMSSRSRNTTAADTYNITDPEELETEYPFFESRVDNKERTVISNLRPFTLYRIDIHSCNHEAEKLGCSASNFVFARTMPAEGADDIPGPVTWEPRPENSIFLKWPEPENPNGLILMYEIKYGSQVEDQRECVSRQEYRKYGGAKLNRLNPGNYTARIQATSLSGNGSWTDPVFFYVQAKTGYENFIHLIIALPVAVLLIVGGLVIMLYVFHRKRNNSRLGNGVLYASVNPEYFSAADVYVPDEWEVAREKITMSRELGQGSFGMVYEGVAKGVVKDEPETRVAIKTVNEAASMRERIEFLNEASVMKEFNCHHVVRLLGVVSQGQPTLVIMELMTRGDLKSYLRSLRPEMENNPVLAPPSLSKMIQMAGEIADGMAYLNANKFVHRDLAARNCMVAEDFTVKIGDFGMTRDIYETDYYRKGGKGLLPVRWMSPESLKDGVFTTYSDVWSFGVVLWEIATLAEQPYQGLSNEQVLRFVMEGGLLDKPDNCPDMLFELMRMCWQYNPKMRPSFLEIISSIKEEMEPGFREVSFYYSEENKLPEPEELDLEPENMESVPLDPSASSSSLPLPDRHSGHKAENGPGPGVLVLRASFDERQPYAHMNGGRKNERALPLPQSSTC

[15] = molecular target: Aurora kinase B (Homo sapiens, UniProt Q96GD4); assay: Inhibition of recombinant Aurora-b assessed as 33Pi incorporation after 60 mins by scintillation counting
Outline: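 Substrate tetra(LRRWSLG) with recombinant Aurora-B. Buffer is 70 mM HEPES-NaOH pH 7.5, 3 mM MgCl2, 3 mM MnCl2, orthovanadate, 1.2 mM DTT, PEG, with 1 µM [γ-33P]-ATP. After 60 min at 30 °C, 2% H3PO4 stop, NaCl washes, 33Pi counted. IC50 fitted from 10 singlicate concentrations.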

[16] = tested on: L5178Y; assay: Antiproliferative activity against mouse L5178Y cells after 24 hrs by MTT assay; type: functional, cell-based
Outline: (§6)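 Microplate MTT proliferation read-out, scored against untreated controls; each experiment run in triplicate.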

[17] = molecular target: Serine/threonine-protein kinase pim-1 (Homo sapiens, UniProt P11309); assay: Inhibition of recombinant PIM1 assessed as 33Pi incorporation after 60 mins by scintillation counting; outline: as §4
[18] = molecular target: Serine/threonine-protein kinase Nek6 (Homo sapiens, UniProt Q9HC98); assay: Inhibition of recombinant NEK6 assessed as 33Pi incorporation after 60 mins by scintillation counting; outline: as §4
Serine/threonine-protein kinase Nek6, sequence (Q9HC98 whole entry): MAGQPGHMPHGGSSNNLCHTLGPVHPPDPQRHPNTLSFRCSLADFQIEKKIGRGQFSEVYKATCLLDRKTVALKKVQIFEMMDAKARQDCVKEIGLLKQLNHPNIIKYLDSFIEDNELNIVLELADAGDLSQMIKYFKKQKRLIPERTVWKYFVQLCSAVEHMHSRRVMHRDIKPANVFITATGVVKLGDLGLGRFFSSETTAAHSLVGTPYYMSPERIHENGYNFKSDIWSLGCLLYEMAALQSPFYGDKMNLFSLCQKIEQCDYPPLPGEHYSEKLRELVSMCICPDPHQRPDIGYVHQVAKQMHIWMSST

[19] = molecular target: Serine/threonine-protein kinase Nek2 (Homo sapiens, UniProt P51955); assay: (§7) Inhibition of recombinant NEK2 assessed as 33Pi incorporation after 60 mins by scintillation counting
Outline: (§8)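 NEK2 reaction on RB-CTF substrate. Contains 70 mM HEPES-NaOH pH 7.5, 3 mM MgCl2/MnCl2, orthovanadate, 1.2 mM DTT, PEG and 1 µM [γ-33P]-ATP. Incubation is 30 °C, 60 min, followed by 2% H3PO4 stop, 0.9% NaCl washes and 33Pi scintillation counting. IC50 from 10 concentrations in singlicate.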

[20] = tested on: A2780; assay: Antiproliferative activity against human cisplatin resistant A2780 cells after 24 hrs by MTT assay; type: functional, cell-based; outline: as §6
[21] = tested on: A2780; assay: Antiproliferative activity against human A2780 cells after 24 hrs by MTT assay; type: functional, cell-based; outline: as §6
[22] = tested on: K562; assay: Antiproliferative activity against human K562 cells after 24 hrs by MTT assay; type: functional, cell-based; outline: as §6
[23] = molecular target: Tyrosine-protein kinase receptor UFO (Homo sapiens) (UniProt P30530); assay: as §3; outline: as §1
[24] = molecular target: NUAK family SNF1-like kinase 1 (Homo sapiens) (UniProt O60285); assay: as §5; outline: as §2
[25] = molecular target: Serine/threonine-protein kinase Nek2 (Homo sapiens) (UniProt P51955); assay: as §7; outline: as §8
[26] = Mus musculus, L5178Y, 24 h, read-out: IC50
[27] = Homo sapiens, A2780, 24 h, read-out: IC50
[28] = Homo sapiens, K562, 24 h, read-out: IC50

Proto-oncogene tyrosine-protein kinase Src, sequence (P12931 2-536 limits assumed): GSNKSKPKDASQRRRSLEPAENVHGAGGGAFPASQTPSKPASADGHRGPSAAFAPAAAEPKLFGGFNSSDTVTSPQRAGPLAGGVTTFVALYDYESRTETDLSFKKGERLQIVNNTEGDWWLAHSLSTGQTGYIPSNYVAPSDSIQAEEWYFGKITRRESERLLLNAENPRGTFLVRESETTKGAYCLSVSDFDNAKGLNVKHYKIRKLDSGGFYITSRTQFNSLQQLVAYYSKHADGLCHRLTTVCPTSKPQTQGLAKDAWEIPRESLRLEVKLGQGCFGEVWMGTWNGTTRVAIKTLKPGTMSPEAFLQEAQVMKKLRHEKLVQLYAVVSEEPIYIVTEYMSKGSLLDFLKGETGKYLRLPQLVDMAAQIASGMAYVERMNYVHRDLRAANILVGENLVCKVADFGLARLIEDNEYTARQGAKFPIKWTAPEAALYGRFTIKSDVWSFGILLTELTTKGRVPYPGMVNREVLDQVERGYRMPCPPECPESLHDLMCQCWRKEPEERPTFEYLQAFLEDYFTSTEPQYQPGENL

Cc1c(O)c(O)cc2oc3cc(O)cc(O)c3c(=O)c12 [ANOMALIN A]
IC50 [1]: 12.9 µM
IC50 [2]: 45.3 µM
IC50 [3]: > 100 µM
IC50 [4]: Not Active
IC50 [5]: 6.6 µM
IC50 [6]: 1.1 µM
IC50 [7]: > 100 µM
IC50 [8]: 4.4 µM
IC50 [9]: 0.8 µM
IC50 [10]: 1.8 µM
IC50 [11]: 15.6 µM
IC50 [12]: 15.2 µM
IC50 [13]: 8.8 µM
IC50 [14]: 8.6 µM
IC50 [15]: 0.5 µM
IC50 [16, 26]: 0.4 µM
IC50 [17]: 0.3 µM
IC50 [18]: 67.8 µM
IC50 [19]: 83.9 µM
IC50 [20, 27]: 26 µM
IC50 [21, 27]: 4.34 µM

C=Cc1c(C)cc(O)c2c1[C@H](O)[C@H]1OC(=O)[C@]3(C)CC[C@@H]4C[C@@]24[C@H]13 [ARTHRININ A]
IC50 ([22]; k562): Not Active
IC50 ([16]; l5178y): Not Active
IC50 ([20]; a2780): Not Active
IC50 ([21]; a2780): Not Active

C=Cc1c(C)cc2c(c1O)[C@]13C[C@H]1CC[C@@]1(C)C(=O)O[C@H]([C@H]2O)[C@@H]31 [ARTHRININ B]
IC50 ([22]; k562): Not Active
IC50 ([16]; l5178y): Not Active
IC50 ([20]; a2780): Not Active
IC50 ([21]; a2780): Not Active

Cc1cc(O)c2c(c1)[C@H](O)[C@H]1OC(=O)[C@]3(C)CC[C@@H]4C[C@@]24[C@H]13 [ARTHRININ C]
IC50 ([22]; k562): Not Active
IC50 ([16]; l5178y): Not Active
IC50 ([20]; a2780): Not Active
IC50 ([21]; a2780): Not Active

C=Cc1c(C)cc(O)c2c1[C@H](O)[C@@H](O)[C@H]1[C@]23C[C@H]3CC[C@@]1(C)C(=O)OC [ARTHRININ D]
IC50 ([22]; k562): Not Active
IC50 ([16]; l5178y): Not Active
IC50 ([20]; a2780): Not Active
IC50 ([21]; a2780): Not Active

C/C=C1\NC(=O)[C@H](Cc2ccccc2)NC(=O)[C@@H](C(C)C)NC(=O)[C@@H]([C@H](C)CC)NC(=O)[C@H](NC(=O)[C@H](NC(=O)[C@H](CCCN)NC(=O)[C@H]2CCCN2C(=O)[C@H](NC(=O)[C@@H](NC(=O)[C@@H](NC(=O)[C@H](NC(=O)CCCC(C)C)C(C)C)[C@@H](C)O)C(C)C)C(C)C)[C@H](C)CC)[C@H](C)OC(=O)[C@H](C(C)C)NC1=O [KAHALALIDE F]
IC50 [16, 26]: 4.3 µM

C=C[C@@]1(C)C=C2C(=O)C(O)=C3[C@](C)(C(=O)O)CC[C@@H]4C[C@]34[C@]2(O)C(=O)C1 [MYROCIN A]
inhibition [1]: inactive
inhibition [2]: inactive
inhibition [3]: inactive
inhibition [23]: inactive
inhibition [6]: inactive
inhibition [7]: inactive
inhibition [8]: inactive
inhibition [9]: inactive
IC50 [10]: 3.7 µM
inhibition [24]: inactive
inhibition [12]: inactive
inhibition [13]: inactive
inhibition [14]: inactive
inhibition [15]: inactive
IC50 [22, 28]: 42 µM
IC50 [16, 26]: 2.74 µM
inhibition [17]: inactive
inhibition [18]: inactive
inhibition [25]: inactive
IC50 [20, 27]: 155 µM
IC50 [21, 27]: 28.2 µM

C=C[C@]1(C)C=C2[C@@H](O)[C@@H]3OC(=O)[C@@]4(C)CC[C@H]5C[C@]5([C@@H]34)[C@@]2(O)C(=O)C1 [MYROCIN D]
inhibition [1]: inactive
inhibition [2]: inactive
inhibition [3]: inactive
inhibition [23]: inactive
inhibition [6]: inactive
inhibition [7]: inactive
inhibition [8]: inactive
inhibition [9]: inactive
IC50 [10]: 2.6 µM
inhibition [24]: inactive
inhibition [12]: inactive
inhibition [13]: inactive
inhibition [14]: inactive
inhibition [15]: inactive
IC50 [22, 28]: 50.3 µM
IC50 [16, 26]: 2.05 µM
inhibition [17]: inactive
inhibition [18]: inactive
inhibition [25]: inactive
IC50 [20, 27]: 66 µM
IC50 [21, 27]: 41.3 µM

Cc1cc(O)cc2oc3cc(O)cc(O)c3c(=O)c12 [NORLICHEXANTHONE]
IC50 [1]: 35 µM
IC50 [2]: 54.9 µM
IC50 [3]: > 100 µM
IC50 [5]: > 100 µM
IC50 [6]: 41.3 µM
IC50 [7]: > 100 µM
IC50 [8]: > 100 µM
IC50 [9]: 11.7 µM
IC50 [11]: 33 µM
IC50 [12]: > 100 µM
IC50 [13]: 75.7 µM
IC50 [14]: 33.3 µM
IC50 [15]: 3 µM
IC50 [22, 28]: 254 µM
IC50 [16, 26]: 1.16 µM
IC50 [17]: 0.3 µM
IC50 [18]: > 100 µM
IC50 [19]: > 100 µM
IC50 [20, 27]: 74 µM
IC50 [21, 27]: 68.2 µM

CCN(CC)CCNC(=O)c1c(C)[nH]c(/C=C2\C(=O)Nc3ccc(F)cc32)c1C [SUNITINIB]
IC50 [10]: 0.12 µM
